# ChEMBL document CHEMBL1125865, “Synthesis, antibacterial activities, and pharmacological properties of enantiomers of temafloxacin hydrochloride” (J Med Chem, 1991)
# Legend:
# Rattus norvegicus [1] = experiment: Effect on the spontaneous locomotor activity of rats at 0-15 min upon ip administration of the compounds at a dose of 15 mg/kg; type: functional; conditions: route intraperitoneal
# Method in brief: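 Rats were dosed ip; methylcellulose served as vehicle, and treatments were assigned randomly. Thirty minutes after dosing, each rat was placed in its own circular activity chamber. Activity was counted as photocell beam interruptions and recorded at 15 and 60 min after the test started. Values are mean counts ± SEM.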
# Rattus norvegicus [2] = experiment: Effect on the spontaneous locomotor activity of rats at 0-15 min upon ip administration of the compounds at a dose of 1 mg/kg; type: functional; conditions: route intraperitoneal
# Method in brief: (§1)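 Rats were given test agent or methylcellulose vehicle (ip or po, per line), with treatments in random order. 30 min after dosing, each rat went into an individual circular activity chamber. Locomotion was counted as photocell-beam interruptions, recorded at 15 and 60 min from test start and reported as mean counts ± SEM.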
# Rattus norvegicus [3] = experiment: Effect on the spontaneous locomotor activity of rats at 0-15 min upon po administration of the compounds at a dose of 30 mg/kg; type: functional; method in brief: as §1
# Pseudomonas aeruginosa [4] = experiment: Median dose against Pseudomonas aeruginosa A5007 in mouse after peroral administration at a dose of 100xLD50 in TEST 1.; type: functional; conditions: po
# Method in brief: (§2)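 CF-1 female mice (~20 g) were infected ip with 0.5 mL of an 18-h BHI broth culture diluted in 5% (w/v) hog gastric mucin to the stated multiple of LD50. The HCl salt was dissolved in distilled water and given sc or po, with the total dose split equally at 1 and 5 h post-infection. Groups of 10 mice received at least three dose levels; ten infected mice were left untreated. Deaths were recorded daily for 6 days. ED50 came from day-6 cumulative mortality using the trimmed logit method.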
# Escherichia coli [5] = experiment: Median dose against Escherichia coli Juhl in mouse after subcutaneous administration at a dose of 100xLD50 in TEST 2.; type: functional; conditions: sc; method in brief: as §2
# [6] = tested on: Staphylococcus epidermidis; experiment: The in vitro antibacterial activity as minimum inhibitory concentration against Staphylococcus epidermidis 3519; type: functional
# Method in brief: (§3)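 Agar dilution: organisms grown overnight in BHI broth at 36 °C. Two-fold dilutions of a 2000 μg/mL stock were made in BHI agar, giving 200 to 0.005 μg/mL final. Plates were inoculated with about 10^4 organisms and incubated 18 h at 36 °C. MIC is the lowest concentration with no visible growth.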
# Staphylococcus aureus [7] = experiment: Median dose against Staphylococcus aureus NCTC 10649 in mouse after peroral administration at a dose of 100xLD50 in TEST 2.; type: functional; conditions: po; method in brief: as §2
# Escherichia coli [8] = experiment: The in vitro antibacterial activity as minimum inhibitory concentration against Escherichia coli H-560; type: functional
# Method in brief: (§4)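 Agar dilution in BHI agar. Organisms were grown overnight in BHI broth at 36 °C. Two-fold dilutions gave test concentrations from 200 to 0.005 μg/mL. Plates were inoculated with ~10^4 organisms and incubated 18 h at 36 °C. MIC was the lowest concentration with no visible growth.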
# Pseudomonas aeruginosa [9] = experiment: The in vitro antibacterial activity as minimum inhibitory concentration against Pseudomonas aeruginosa K799/61; type: functional; method in brief: as §4
# Streptococcus agalactiae = experiment: The in vitro antibacterial activity as minimum inhibitory concentration against Streptococcus agalactiae CMX 508; type: functional; method in brief: as §3
# Acinetobacter = experiment: The in vitro antibacterial activity as minimum inhibitory concentration against Acinetobacter sp. CMX 669; type: functional; method in brief: as §4
# [10] = Partition coefficient in octanol/water at pH 7.5 buffer.; type: physicochemical
# Staphylococcus aureus [11] = experiment: The in vitro antibacterial activity as minimum inhibitory concentration against Staphylococcus aureus 45 RAR2; type: functional; method in brief: as §4
# Streptococcus pyogenes [12] = experiment: The in vitro antibacterial activity as minimum inhibitory concentration against Streptococcus pyogenes EES61; type: functional; method in brief: as §3
# Staphylococcus aureus [13] = experiment: Median dose against Staphylococcus aureus NCTC 10649 in mouse after subcutaneous administration at a dose of 100xLD50 in TEST 1.; type: functional; conditions: sc; method in brief: as §2
# [14] = Compound was tested for its water solubility at pH 7.5; type: physicochemical; conditions: aqueous, pH 7.5, pH 7.5
# Method in brief: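 Solubility measured by adding excess drug to a fixed volume of 0.05 M pH 7.5 potassium phosphate buffer at ambient temperature.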
# Pseudomonas aeruginosa [15] = experiment: The in vitro antibacterial activity as minimum inhibitory concentration against Pseudomonas aeruginosa BMH10; type: functional; method in brief: as §4
# Escherichia coli [16] = experiment: The in vitro antibacterial activity as minimum inhibitory concentration against Escherichia coli Juhl; type: functional; method in brief: as §4
# Streptococcus pneumoniae [17] = experiment: Median dose against Streptococcus pneumoniae 6303 in mouse after subcutaneous administration at a dose of 100xLD50 in TEST 1.; type: functional; conditions: sc; method in brief: as §2
# Burkholderia cepacia = experiment: The in vitro antibacterial activity as minimum inhibitory concentration against Pseudomonas cepacia 2961; type: functional; method in brief: as §4
# Staphylococcus aureus [18] = experiment: The in vitro antibacterial activity as minimum inhibitory concentration against Staphylococcus aureus A5177; type: functional; method in brief: as §3
# Escherichia coli [19] = experiment: Median dose against Escherichia coli Juhl in mouse after peroral administration at a dose of 100xLD50 in TEST 2.; type: functional; conditions: po; method in brief: as §2
# Pseudomonas aeruginosa [20] = experiment: The in vitro antibacterial activity as minimum inhibitory concentration against Pseudomonas aeruginosa K799/WT; type: functional; method in brief: as §4
# Providencia stuartii = experiment: The in vitro antibacterial activity as minimum inhibitory concentration against Providencia stuartii CMX 640; type: functional; method in brief: as §4
# Staphylococcus aureus [21] = experiment: The in vitro antibacterial activity as minimum inhibitory concentration against Staphylococcus aureus 45; type: functional; method in brief: as §4
# Escherichia coli [22] = experiment: The in vitro antibacterial activity as minimum inhibitory concentration against Escherichia coli SS; type: functional; method in brief: as §4
# Pseudomonas aeruginosa [23] = experiment: Median dose against Pseudomonas aeruginosa A5007 in mouse after subcutaneous administration at a dose of 100xLD50 in TEST 1.; type: functional; conditions: sc; method in brief: as §2
# Klebsiella aerogenes = experiment: The in vitro antibacterial activity as minimum inhibitory concentration against Enterobacter aerogenes ATCC 13048; type: functional; method in brief: as §4
# [24] = Compound was tested for its water solubility in water.; type: ADME; conditions: read-out: S
# Method in brief: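 Solubility measured by adding excess drug to a fixed volume of distilled water at ambient temperature.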
# Escherichia coli [25] = experiment: Median dose against Escherichia coli Juhl cumulative mortalities in mouse after peroral administration at a dose of 100xLD50 in TEST 1.; type: functional; conditions: po
# Method in brief: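 Female CF-1 mice (~20 g) were challenged ip with 0.5 mL of 18-h BHI culture diluted in 5% hog gastric mucin to 100× LD50 (LD50 by Reed–Muench). Oral doses in distilled water were split equally at 1 and 5 h post-infection, with ≥3 dose levels and 10 mice each, plus untreated controls. ED50 was derived from day-6 cumulative mortality by trimmed logit.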
# Escherichia coli [26] = experiment: Median dose against Escherichia coli Juhl in mouse after subcutaneous administration at a dose of 100xLD50 in TEST 1.; type: functional; conditions: sc; method in brief: as §2
# Enterococcus faecium = experiment: The in vitro antibacterial activity as minimum inhibitory concentration against Enterococcus faecium ATCC 8043; type: functional; method in brief: as §4
# Streptococcus pneumoniae [27] = experiment: Median dose against Streptococcus pneumoniae 6303 in mouse after peroral administration at a dose of 100xLD50 in TEST 1.; type: functional; conditions: po; method in brief: as §2
# Streptococcus pyogenes [28] = experiment: The in vitro antibacterial activity as minimum inhibitory concentration against Streptococcus pyogenes 930 Const; type: functional; method in brief: as §3
# Pseudomonas aeruginosa [29] = experiment: Median dose against Pseudomonas aeruginosa A5007 in mouse after peroral administration at a dose of 100xLD50 in TEST 2.; type: functional; conditions: po; method in brief: as §2
# Klebsiella pneumoniae = experiment: The in vitro antibacterial activity as minimum inhibitory concentration against Klebsiella pneumoniae ATCC 8045; type: functional; method in brief: as §4
# Micrococcus luteus [30] = experiment: The in vitro antibacterial activity as minimum inhibitory concentration against Micrococcus luteus ATCC 9341; type: functional; method in brief: as §4
# Escherichia coli [31] = experiment: The in vitro antibacterial activity as minimum inhibitory concentration against Escherichia coli DC-2; type: functional; method in brief: as §4
# Escherichia coli [32] = experiment: The in vitro antibacterial activity as minimum inhibitory concentration against Escherichia coli KNK437; type: functional; method in brief: as §4
# Staphylococcus aureus [33] = experiment: The in vitro antibacterial activity as minimum inhibitory concentration against Staphylococcus aureus ATCC 6538P; type: functional; method in brief: as §3
# Micrococcus luteus [34] = experiment: The in vitro antibacterial activity as minimum inhibitory concentration against Micrococcus luteus ATCC 4698; type: functional; method in brief: as §4
# Staphylococcus aureus [35] = experiment: Median dose against Staphylococcus aureus NCTC 10649 in mouse after peroral administration at a dose of 100xLD50 in TEST 1.; type: functional; conditions: po; method in brief: as §2
# Pseudomonas aeruginosa [36] = experiment: The in vitro antibacterial activity as minimum inhibitory concentration against Pseudomonas aeruginosa A5007; type: functional; method in brief: as §4
# Streptococcus pyogenes [37] = experiment: The in vitro antibacterial activity as minimum inhibitory concentration against Streptococcus pyogenes 2548 INDUC; type: functional; method in brief: as §3
# Staphylococcus aureus [38] = experiment: The in vitro antibacterial activity as minimum inhibitory concentration against Staphylococcus aureus CMX 553; type: functional; method in brief: as §3
# Pseudomonas aeruginosa [39] = experiment: Median dose against Pseudomonas aeruginosa A5007 in mouse after subcutaneous administration at a dose of 100xLD50 in TEST 2.; type: functional; conditions: sc; method in brief: as §2
# Streptococcus equinus = experiment: The in vitro antibacterial activity as minimum inhibitory concentration against Streptococcus bovis A5169; type: functional; method in brief: as §3
# Staphylococcus aureus [40] = experiment: Median dose against Staphylococcus aureus NCTC 10649 in mouse after subcutaneous administration at a dose of 100xLD50 in TEST 2.; type: functional; conditions: sc; method in brief: as §2
smiles,measurement,setting,value
CN(C)CCCN1c2ccccc2Sc2ccc(Cl)cc21 [CHLORPROMAZINE],Mean activity counts,Rattus norvegicus [1],31
CN[C@@H](C)Cc1ccccc1 [METHAMPHETAMINE],Mean activity counts,Rattus norvegicus [2],1462
CCn1cc(C(=O)O)c(=O)c2cc3c(cc21)OCO3 [OXOLINIC ACID],Mean activity counts,Rattus norvegicus [3],972
CC1CN(c2cc3c(cc2F)c(=O)c(C(=O)O)cn3-c2ccc(F)cc2F)CCN1 (stereo not drawn) [TEMAFLOXACIN],ED50,Pseudomonas aeruginosa [4],26.6 mg/kg
same,ED50,Escherichia coli [5],0.6 mg/kg
same,MIC,[6],0.2 µg/mL
same,ED50,Staphylococcus aureus [7],3.2 mg/kg
same,MIC,Escherichia coli [8],0.05 µg/mL
same,MIC,Pseudomonas aeruginosa [9],0.05 µg/mL
same,MIC,Streptococcus agalactiae,0.78 µg/mL
same,MIC,Acinetobacter,0.1 µg/mL
same,logD,[10],-0.29
same,MIC,Staphylococcus aureus [11],0.39 µg/mL
same,MIC,Streptococcus pyogenes [12],0.39 µg/mL
same,ED50,Staphylococcus aureus [13],1.5 mg/kg
same,solubility,[14],670 µg/mL
same,MIC,Pseudomonas aeruginosa [15],0.39 µg/mL
same,MIC,Escherichia coli [16],0.05 µg/mL
same,ED50,Streptococcus pneumoniae [17],6.2 mg/kg
same,MIC,Burkholderia cepacia,12.5 µg/mL
same,MIC,Staphylococcus aureus [18],0.2 µg/mL
same,ED50,Escherichia coli [19],5 mg/kg
same,MIC,Pseudomonas aeruginosa [20],0.39 µg/mL
same,MIC,Providencia stuartii,3.1 µg/mL
same,MIC,Staphylococcus aureus [21],0.2 µg/mL
same,MIC,Escherichia coli [22],0.005 µg/mL
same,ED50,Pseudomonas aeruginosa [23],10.3 mg/kg
same,MIC,Klebsiella aerogenes,0.1 µg/mL
same,solubility,[24],6500 µg/mL
same,ED50,Escherichia coli [25],3.7 mg/kg
same,ED50,Escherichia coli [26],0.5 mg/kg
same,MIC,Enterococcus faecium,0.78 µg/mL
same,ED50,Streptococcus pneumoniae [27],10.2 mg/kg
same,MIC,Streptococcus pyogenes [28],0.78 µg/mL
same,ED50,Pseudomonas aeruginosa [29],26.6 mg/kg
same,MIC,Klebsiella pneumoniae,0.05 µg/mL
same,MIC,Micrococcus luteus [30],3.1 µg/mL
same,MIC,Escherichia coli [31],0.39 µg/mL
same,MIC,Escherichia coli [32],0.39 µg/mL
same,MIC,Staphylococcus aureus [33],0.1 µg/mL
same,MIC,Micrococcus luteus [34],1.56 µg/mL
same,ED50,Staphylococcus aureus [35],6 mg/kg
same,MIC,Pseudomonas aeruginosa [36],0.39 µg/mL
same,MIC,Streptococcus pyogenes [37],0.39 µg/mL
same,MIC,Staphylococcus aureus [38],0.2 µg/mL
same,ED50,Pseudomonas aeruginosa [39],12.5 mg/kg
same,MIC,Streptococcus equinus,1.56 µg/mL
same,ED50,Staphylococcus aureus [40],1.3 mg/kg
